What all share (format): functional
The species entered for assay [1] is Cavia porcellus. The experiment in a line: Cardiotonic activity was measured in guinea pig atria at 54 uM concentration; Ranking. The method in brief:
(§1)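 Isolated atria suspended at 37 °C in Tyrode's solution aerated with O2-CO2 (95:5). After at least 1 h equilibration, cumulative dose-response curves for rate and force of spontaneous contractions were built by serial additions of alkaloid in methanol, at least 10 min apart. Effects given at 54 μM; values are averages of two to six experiments.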

Assay [2] is filed under the species Cavia porcellus. The experiment in a line: Cardiotonic activity was measured in guinea pig atria at 18 uM concentration; Ranking. The method in brief:
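Isolated spontaneously beating atria held at 37 °C in Tyrode's solution gassed with 95:5 O2-CO2, equilibrated at least 1 h. Alkaloid was added serially in methanol, at least 10 min apart, to build cumulative dose-response curves. Rate and force of spontaneous contractions were recorded. Values are averages of two to six experiments.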

Assay [3] is filed under the species Cavia porcellus. The experiment in a line: Phosphoinositide breakdown in guinea pig brain synaptoneurosomes. Also on record: concentration or dose not given beside the values. The method in brief:
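Guinea pig cerebral cortex synaptoneurosomes (~1 mg protein per tube) were labelled 60 min at 37 °C with 1 μM [3H]inositol in Krebs-Henseleit buffer (pH 7.4). LiCl was added, and agents were added 10 min later for 90 min at 37 °C under O2-CO2. [3H]inositol 1-phosphate was isolated by anion exchange and counted. Results are percent of control, means ± SEM (n = 3) or single values at 10 μM.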

The species named for assay [4] is Cavia porcellus. The experiment in a line: Cardiotonic activity was measured in guinea pig atria at 54 uM concentration; Ranking -. The method in brief: as §1
The species named for assay [5] is Cavia porcellus. The experiment in a line: Specific sodium influx was measured in guinea pig brain synaptoneurosomes at 100 uM concentration (10s of incubation).
The species named for assay [6] is Mus musculus. The experiment in a line: Phosphoinositide (PI) breakdown was measured in mouse atria at 10 uM. An outline of the steps: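 Male mouse (20-25 g) right and left atria were prelabelled for 60 min at 37 °C in Krebs-Henseleit buffer (pH 7.4) with 1 μM [3H]inositol. LiCl (10 mM final) was added, and agents were added 15 min later at 10 μM for 30 min at 37 °C. [3H]inositol phosphates in the TCA extract were separated by anion exchange. Results are percent of control, two to four determinations ± SEM.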

Each structure is given as a SMILES string.

On to `C/C(=C\C[C@@H](C)/C=C1\CN2CCC[C@H]2[C@@](C)(O)C1)[C@@H](O)[C@H](C)O`, for which the Activity entry in assay [1] is on record as “Ranking”.

On to `C/C(=C\C[C@@H](C)/C=C1\CN2CCC[C@H]2[C@@](C)(O)[C@@H]1O)[C@@H](O)[C@@H](C)O`, for which the results for the Activity entry in assay [2] and in assay [3] were “Ranking” and 304%, respectively.

On to `CCC(=O)/C(C)=C/C[C@@H](C)/C=C1\CN2CCC[C@H]2[C@@](C)(O)C1`, for which the Activity entry in assay [4] is given as “Ranking -”; in assay [3], 109%.

Turning to `C/C(=C\C[C@@H](C)/C=C1\CN2CCC[C@H]2[C@@](C)(O)C1)[C@@H](O)[C@@H](C)O`, the Activity is 280% in assay [3], 3.05 nM (mg of protein)-1 in assay [5] and 150% in assay [6].

Turning to `C=CCCCC/C=C1\CN2CCC[C@H]2[C@@](C)(O)C1`, the Activity result in assay [4] is reported as “Ranking -”; in assay [3], 112%.

Consider `CCC(OC)/C(C)=C/C[C@@H](C)/C=C1\CN2CCC[C@H]2[C@@](C)(O)C1` (stereo not given in full), for which the Activity result in assay [4] is recorded as “Ranking -”; in assay [3] it was 118%; in assay [5] it was 0.29 nM (mg of protein)-1; in assay [6], 92%.

In the case of `C[C@]1(O)C/C(=C/CCCCCCO)CN2CCC[C@H]21`, the Activity entry is on record as “Ranking -” in assay [4] and 122% in assay [3].

`CC(O)CC[C@@H](C)/C=C1\CN2CCC[C@H]2[C@@](C)(O)C1` (stereo not given in full): the Activity entry is on record as “Ranking” in assay [1] and 129% in assay [3].

As for `C/C(=C\C[C@@H](C)/C=C1\CN2CCC[C@H]2[C@@](C)(O)[C@H]1O)[C@@H](O)[C@@H](C)O`, the Activity entry in assay [1] is “Ranking”; in assay [3], 176%.

For the compound `C[C@@H](/C=C1\CN2CCC[C@H]2[C@@](C)(O)C1)CCO`, the Activity entry in assay [4] is “Ranking -”; in assay [3], 110%.

For the compound `C/C(=C\C[C@@H](C)/C=C1\CN2CCC[C@H]2[C@@](C)(O)C1)[C@H](O)[C@H](C)O`, the Activity result in assay [1] is “Ranking”; in assay [3], 129%.

Turning to `CCCC[C@@H](C)/C=C1\CN2CCC[C@H]2[C@@](C)(O)C1`, the Activity entry in assay [4] is “Ranking -”; in assay [3] it was 132%.

With `CCC[C@@H](C)/C=C1\CN2CCC[C@H]2[C@@](C)(O)[C@@H]1O`, the Activity result in assay [1] is “Ranking”; in assay [3], 138%.

On to `C[C@H](/C=C1\CN2CCC[C@H]2[C@@](C)(O)C1)CCO`, for which the Activity entry in assay [4] is listed as “Ranking -”; in assay [3] it was 115%.

With `CC[C@@H](O)/C(C)=C/C[C@@H](C)/C=C1\CN2CCC[C@H]2[C@@](C)(O)[C@@H]1O`, the Activity result in assay [1] is “Ranking”; in assay [3] it was 137%.

`CC[C@H](O)/C(C)=C/C[C@@H](C)/C=C1\CN2CCC[C@H]2[C@@](C)(O)[C@@H]1O`: the Activity result in assay [2] was “Ranking”; in assay [3], 275%.

Take `CCC[C@H](C)/C=C1\CN2CCC[C@H]2[C@@](C)(O)[C@H]1O`: the Activity entry in assay [4] was “Ranking -”; in assay [3] it was 116%.

Take `CCC(O)/C(C)=C/C[C@@H](C)/C=C1\CN2CCC[C@H]2[C@@](C)(O)C1` (stereo not given in full): the Activity result in assay [1] was “Ranking”; in assay [3], 172%; in assay [5] it was 0.72 nM (mg of protein)-1; in assay [6], 114%.

For `C[C@@H](/C=C1\CN2CCC[C@H]2[C@@](C)(O)C1)CCOCc1ccccc1`, the figures for the Activity entry in assay [4] and in assay [3] were “Ranking -” and 102%, respectively.

As to `C/C(=C\C[C@H](C)/C=C1\CN2CCC[C@H]2[C@@](C)(O)C1)[C@@H](O)[C@@H](C)O`, the Activity entry in assay [1] is “Ranking”; in assay [3] it was 110%.

Take `CC[C@H](O)/C(C)=C/C[C@@H](C)/C=C1\CN2CCC[C@H]2[C@@](C)(O)C1`: the Activity result in assay [1] is “Ranking”.

These data come from ChEMBL document CHEMBL1124254, “Pumiliotoxin alkaloids: relationship of cardiotonic activity to sodium channel activity and phosphatidylinositol turnover” (1988).
